From PubChem
PLC-gamma1 inh: inhibitors of human phospholipase C gamma1; P19174; purified PLC-gamma1, fluorogenic substrate, fluorescence; inhibition, % at 12.2 µM; 370,000 compounds, 0.84% hits; in the data active means inhibition above about 9.5%
PLC-beta3 inh: blocks human PLC-beta3 enzyme activity | Q01970 | Purified PLC-beta3, fluorogenic substrate, fluorescence | inhibition, % at 12.2 µM | 370,000 compounds, 0.18% hits | AID 720704; in the data active means inhibition above about 11%;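 further: 0% = median of compound wells on plate and 100% = full blocker control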
DAGLB inh: blocks human DAGLB lipase activity. Q8NCG7. HEK293T DAGLB membrane lysate, EnzChek fluorogenic substrate. inhibition, % at 5.17 µM. 340,000 compounds, 0.059% hits; in the data active means inhibition above about 34%;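 further: 0% = enzyme with vehicle and 100% = wells lacking enzyme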
HGIII-sPLA2 inh: Blocks human group III sPLA2 activity | Q9NZ20 | QFRET BODIPY PC-A2 liposome hydrolysis, fluorescence | inhibition, % at 12.2 µM | 370,000 compounds, 0.56% hits | AID 743126;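 active means inhibition above mean plus 3 SD of compounds lying within the high and low control bounds, cut at about 19% in these data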;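 further: 0% = median of test compound wells and 100% = no enzyme DMSO wells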
Tb MetRS inh: blocks T. brucei methionyl-tRNA synthetase activity; purified T. brucei MetRS, ATP depletion, Kinase-Glo luminescence; inhibition, % at 11.9 µM; 360,000 compounds, 0.4% hits; AID 624268;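 active means inhibition above a per-plate cutoff of the control wells' mean inhibition plus 3 SD, cut at about 5.5% in these data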;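 further: 0% = DMSO wells median and 100% = median of wells with control inhibitor compound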
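technique = Kinase-Glo luminescence, ATP depletion format | system = purified MetRS (methionyl-tRNA synthetase) enzyme from Trypanosoma brucei | timing = 15 min preincubation, 2 h reaction, all 25 °C | evaluation = percent inhibition versus plate control medians | dosing = single dose, 11.9 µM final nominal, 0.9% final DMSO | also added = substrates ATP, L-methionine and bulk Escherichia coli tRNA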
TbMetRS confirm: confirmation of Trypanosoma brucei MetRS inhibitors. shares compounds with Tb MetRS inh. T. brucei MetRS enzyme, luminescence (ATP depletion). inhibition, % at 11.9 µM. 1,400 compounds, 93% hits. AID 624412; in the data active means inhibition above about 7%
Jurkat cytotox: Jurkat T cell cytotoxicity for MetRS hits; shares compounds with Tb MetRS inh; Jurkat cells viability, ATP luminescence; inhibition, % at 8.3 µM; 1,400 compounds, 12% hits; AID 624413; in the data active means inhibition above about 15%;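 further: 0% = vehicle and 100% = reference inhibitor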
TbMetRS FP orth: orthogonal test for Trypanosoma brucei MetRS inhibitors. inhibition, % at 11.9 µM. purified T. brucei MetRS, fluorescence polarization. 1,400 compounds, 44% hits. shares compounds with Tb MetRS inh; in the data active means inhibition above about 17%;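 further: 0% = vehicle wells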
* marks the source's active call; other numbers are inactive results; / = no result given. Hits are enriched below; roughly 1.9% of the tested compounds scored in any of these assays.

SMILES | PLC-gamma1 inh | PLC-beta3 inh | DAGLB inh | HGIII-sPLA2 inh | Tb MetRS inh | TbMetRS confirm | Jurkat cytotox | TbMetRS FP orth
C[C@@H]1CN(C(=O)OC(C)(C)C)CCN1c1ccc(N2CCN(Cc3ccccc3)[C@@H](C)C2)c(C#N)c1 | -77 | -68 | / | 7 | / | / | / | /
CCOc1ccc(CONS(=O)(=O)c2ccc(NC(C)=O)cc2)cc1Cl | 1 | 2 | -1 | -22 | 42* | 67* | 7 | 57*
O=C(CC1C(=O)N(c2ccc(Cl)cc2)C(=S)N1CCc1ccncc1)Nc1ccc(F)cc1 (stereo not given) | 5 | 5 | 1 | -15 | 21* | 23* | 2 | 23*
C[C@@H]1[C@@H](O)C[C@]2(C[C@@H](O)c3ccccc3O2)O[C@H]1c1ccccc1 | 1 | 2 | / | 6 | / | / | / | /
COc1cc(CN(C)C)cc(C=O)c1O | / | / | 2 | / | 0 | / | / | /
O=C(NNC(=O)c1cc(-c2ccncc2)nc2ccccc12)Nc1ccc(F)cc1 | 0 | -11 | 0 | -31 | 20* | 39* | -2 | 19*
O=C(c1ccccc1)c1ccc(-n2cnnc2)c([N+](=O)[O-])c1 | -1 | 1 | 1 | -1 | 24* | 44* | 1 | 26*
Cc1ccccc1C(=O)NC1CCCCN(Cc2cccc(F)c2)C1=O (stereo not given) | 1 | 2 | / | -4 | / | / | / | /
OC(c1cc(Cl)cc(Cl)c1)c1ncc(-c2cccc(F)c2)[nH]1 (stereo not given) | 0 | 3 | / | -5 | 42* | 77* | -1 | 55*
Cc1cc2c(c(=O)n1Cc1ccccn1)C(c1ccc3c(c1)OCO3)C(C#N)=C(N)O2 (stereo not given) | -2 | 1 | 0 | -1 | 14* | 4 | -10 | 3
COc1ccc(NC(=S)N2CCC(c3nc4ccc(Cl)cc4[nH]3)CC2)c(OC)c1 | 1 | 1 | -1 | 11 | 15* | 36* | 1 | 24*
COc1cccc(N2CCN(c3ncnc4c3[nH]c3ccc(F)cc34)CC2C)c1 (stereo not given) | -24 | -32 | 2 | -14 | 8.5* | 12* | 95* | 14
COC(=O)C1=C(N)Oc2cc(C)n(Cc3cccnc3)c(=O)c2C1c1cc(OC)ccc1OC (stereo not given) | -3 | 0 | 2 | -4 | 40* | 6.1* | 2 | 4
O=C(NNC(=S)NC(=O)c1cccs1)c1ccc(O)cc1 | 4 | -1 | 2 | 9 | 0 | / | / | /
CS(=O)(=O)Cc1nc2ccccc2n1CC(=O)Nc1cccc(S(=O)(=O)N2CCCC2)c1 | -1 | -10 | -1 | -14 | 10* | 33* | 0 | 10
COc1ccc2[nH]c(=O)c(CN(C(=O)NC3CCCCC3)C3CCCCC3)cc2c1 | -2 | 2 | 3 | -3 | 7.0* | 37* | 18* | 16
NC(=S)Nc1cccc(-c2n[nH]c(=S)o2)c1 | -9 | -19 | 0 | 5 | 14* | 35* | 1 | 17*
COC(=O)[C@H](Cc1c[nH]c2ccccc12)NC(=O)NCc1ccc(OC)cc1 | 5 | 2 | 2 | -64 | 6.6* | 15* | -4 | 4
CC(C)CCNC(=O)CCCn1c(=O)[nH]c2ccc(Br)cc2c1=O | -3 | -1 | 3 | 4 | 1 | / | / | /
COc1cccc(NC(=O)CSc2nnc3c(n2)[nH]c2ccc(C)cc23)c1 | 5 | -5 | 1 | 5 | 80* | 96* | 4 | 93*
COc1cc(CNn2c(C)n[nH]c2=S)cc(Br)c1OCC(=O)NC(C)(C)C | 1 | -7 | 0 | 12 | 0 | / | / | /
COc1cccc(OC)c1C(=O)Nc1ccc(S(=O)(=O)Nc2ncccn2)cc1 | 1 | -6 | -3 | 4 | -1 | / | / | /
S=C(Nc1ccc(Cl)c(Cl)c1)Nc1nnc(-c2ccncc2)s1 | -13 | -17 | / | 0 | / | / | / | /
c1ccc(Cn2ccc3ccc(-c4ccc5ccn(Cc6cccc(-c7ccsc7)c6)c5c4)cc32)cc1 | -32 | -46 | / | -4 | / | / | / | /
